Screening results deposited in PubChem by several laboratories.
FXIIa inh: inhibitors of human coagulation factor XIIa; purified FXIIa, Boc-QGR-AMC fluorogenic substrate, 2 h; inhibition, % at 5 µM; actives 0.3% (n = 220,000); in the data active = inhibition above about 40%;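 note: 0% = enzyme with no compound and 100% = blank without enzyme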
EP2 modulator: modulates human prostaglandin E2 receptor EP2 signaling; P43116; EP2-expressing cells, cAMP HTRF FRET, PGE2 co-stimulation; induction, % at 25 µM; actives 0.83% (n = 260,000); AID 940;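 active = compounds whose cAMP rise, as percent of the full-agonist control response, exceeds 60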;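 note: rat C6 glioma line stably carrying human EP2 under a CMV promoter; the protocol text gives 20 µM as final concentration; 100% = response of wells given 1 µM PGE2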
thrombin 1536: thrombin (human) inhibition | P00734 | alpha-thrombin, Boc-VPR-AMC fluorogenic substrate cleavage | inhibition, % at 5 µM | actives 0.26% (n = 220,000) | AID 1046;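 active = inhibition at or above 40%; inactive = inhibition below 40%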;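 note: 0% = enzyme with no compound and 100% = wells without enzyme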
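Material: Human alpha-thrombin protein | Buffer or medium: pH 7.5 Tris-saline with Tween 20 | Reagent: Boc-VPR-AMC substrate, 15 µM final | Schedule: Reaction at ambient temperature | Detection: AMC fluorescence at 355 nm excitation and 460 nm emission | Evaluation: Percent inhibition scaled between no-compound controls and no-enzyme blanks | Controls: no-compound enzyme wells and no-enzyme blanks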
FXIa inh: inhibitors of human coagulation factor XIa. purified FXIa, Boc-Glu-Ala-Arg-AMC fluorogenic substrate. AID 798. inhibition, % at 5 µM. P03951. actives 0.14% (n = 220,000);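 active = inhibition of at least 40%; inactive = inhibition below 40%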;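 note: fluorescence of freed AMC excited at 355 nm; 0% = enzyme without compound and 100% = no enzyme blank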
Target sequence (P03951 19-387 limits assumed): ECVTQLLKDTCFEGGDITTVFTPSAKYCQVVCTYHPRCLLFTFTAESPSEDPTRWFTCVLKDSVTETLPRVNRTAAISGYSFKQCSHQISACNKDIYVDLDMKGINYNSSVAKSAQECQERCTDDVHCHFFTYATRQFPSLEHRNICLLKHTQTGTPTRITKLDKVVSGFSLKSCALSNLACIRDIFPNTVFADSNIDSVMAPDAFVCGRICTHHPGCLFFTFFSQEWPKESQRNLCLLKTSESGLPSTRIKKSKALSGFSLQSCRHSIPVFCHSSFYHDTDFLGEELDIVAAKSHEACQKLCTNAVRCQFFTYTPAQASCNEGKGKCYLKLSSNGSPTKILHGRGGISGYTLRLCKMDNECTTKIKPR
Target sequence (P03951 388-625 limits assumed): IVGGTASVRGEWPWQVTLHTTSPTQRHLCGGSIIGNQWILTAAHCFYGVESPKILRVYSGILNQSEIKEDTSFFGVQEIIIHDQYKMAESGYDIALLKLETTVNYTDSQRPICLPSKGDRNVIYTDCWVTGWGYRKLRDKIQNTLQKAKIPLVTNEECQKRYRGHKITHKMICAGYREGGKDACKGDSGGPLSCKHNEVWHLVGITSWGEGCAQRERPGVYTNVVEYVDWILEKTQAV
hK5 inh: kallikrein 5 (human) inhibition; recombinant hK5, fluorogenic AMC substrate cleavage; actives 0.59% (n = 210,000); Q9Y337; inhibition, % at 5 µM;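 active = inhibition of 40% or more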;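 note: 0% = enzyme controls without compound and 100% = no-enzyme blanks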
PGE2 EP2 inh: inhibitors of human EP2 prostaglandin E2 receptor | actives 0.52% (n = 260,000) | P43116 | C6 glioma cells expressing human EP2, cAMP TR-FRET; cells stimulated with saturating PGE2 | inhibition, % at 25 µM;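 active = percent inhibition above 40 after rounding to a whole number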;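 note: rat C6 glioma host cells with rolipram phosphodiesterase inhibitor present; the protocol text gives 20 µM as final concentration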
Numbers without * were called inactive; x = no result given. Most compounds without a hit are left out; they make up all but 2.1% or so of the library.

SMILES	FXIIa inh	EP2 modulator	thrombin 1536	FXIa inh	hK5 inh	PGE2 EP2 inh
COc1cc(/C=C/C(=O)CC(=O)/C=C/c2ccc(O)c(OC)c2)ccc1O	5	-65	x	-3	2	74*
N#C/C(=C\c1ccc(F)cc1)c1nc(-c2ccco2)cs1	6	61*	0	3	-12	9
Cc1ccc(NCc2nnc(SCC(=O)O)n2Cc2ccccc2)cc1Cl	1	21	-5	-2	-5	3
CN(C)Cc1ccc(C(C)(C)C)cc1-c1cc(C(C)(C)C)ccc1CN(C)C	x	9	x	x	x	51*
CCOc1cc(NC(=O)c2cccs2)c(OCC)cc1NC(=O)COc1ccccc1	x	0	x	x	x	13
CCc1nnc(NC(=O)c2ccc(NC(=O)C(C)C)cc2)s1	4	-25	2	43*	0	6
CCC(c1nnnn1CCOC)N(Cc1cccs1)Cc1cc2cc3c(cc2[nH]c1=O)OCCO3 (stereo unspecified)	x	-9	x	x	x	6
CC[C@H](Cn1ncc2ccccc2c1=O)NC(=O)Cc1ccccc1F	x	-15	x	x	x	x
Cc1ccc(NC(=O)c2cc(N3C(=O)C=CC3=O)ccc2N2CCOCC2)cc1	3	-72	-5	-3	-1	118*
COc1ccc(C2CC(C(F)(F)F)n3nc(C(=O)Nc4ccc5c(c4)OCO5)cc3N2)cc1 (stereo unspecified)	43*	-18	36	-4	17	8
CCc1nc(NC2CCCCC2)c(C#N)c2c1COC(C)(C)C2	-15	62*	-2	-18	-26	7
O=C1c2ccccc2C(=O)N1/N=C/c1ccc(O)c(O)c1O	31	5	11	23	45*	5
COc1ccc(-c2[nH]ncc2N=Nc2ccccc2)cc1	4	62*	-2	1	0	5
CC(C)c1cc(C(=O)NCc2nc(-c3ccccc3)no2)n(C)n1	x	-94	x	x	x	7
CCCCCc1ccc(-c2ccc(/C=C/C(=O)O)cc2)nc1	3	62*	-13	-4	-5	5
C/C=C(\C)C(=O)OC1c2c(ccc3ccc(=O)oc23)OC(C)(C)C1OC(C)=O (stereo unspecified)	39	-42	-5	45*	-3	15
CC(=O)Nc1cccc(NC(=O)C2CCCN2C(=O)Nc2cccc(C)c2)c1 (stereo unspecified)	11	9	15	12	41*	8
CCn1c(SCC(=O)Nc2sc(C)c(C)c2C#N)nc2sc3c(c2c1=O)CCC3	x	69*	x	x	x	15
O=C(O)c1ccc(N/N=C/c2cn(Cc3ccccc3F)c3ccccc23)cc1	0	87*	-2	2	-2	5
COc1ccc(NC(=O)c2ccco2)cc1NC(=O)c1ccc(Cl)c(Cl)c1	x	-4	x	x	x	10
CC1=C(C(=O)N2CCCCC2)C(c2cccs2)C2=C(CCCC2=O)N1 (stereo unspecified)	-6	x	2	-4	138*	1
COc1ccc(C(=O)[C@H](Br)[C@H](Br)C(=O)O)cc1	x	-16	x	x	x	42*
Cc1ccccc1NC(=O)C1(NC(=O)c2cccc(N3C(=O)CSC3c3ccccc3)c2)CCCCC1 (stereo unspecified)	31	4	13	10	80*	14
Cn1cc(C(=O)c2ccc(Cl)cc2Cl)cc1C(=O)N/N=C(\N)COc1ccc(Cl)cc1	9	-1	0	2	-9	7
N#Cc1ccsc1NC(=O)CN(Cc1ccccc1)Cc1ccccc1	10	44	-5	43*	4	10
COc1ccc(Cl)cc1NC(=O)Nc1cn(C)nc1C	21	-15	6	45*	57*	9
COc1ccccc1C(=O)NC(CC(C)C)c1nc2cccnc2n1C (stereo unspecified)	x	5	x	x	x	x
COc1ccc(-n2c(CCC(=O)O)ccc2-c2ccccc2)cc1	13	6	5	9	-9	2
COc1ccc(S(=O)(=O)N2CCC(C(=O)Nc3c(F)cccc3F)CC2)cc1C	x	-21	x	x	x	7
Cc1cc2c(C)cc(=O)[nH]c2cc1N	x	-4	x	x	x	7
